Assays:
[1] = Tmax in juvenile fasted Sprague-Dawley rat at 30 mg/kg, po administered as water solution by HPLC-tandem mass spectrometry; assay type: ADME, organism-based; set-up: dose 30 mg/kg, route oral; settings: in vivo
How it was run: (§1)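 Seven-day-old Sprague-Dawley pups, males and females, 15 per group, were gavaged with 30 mg/kg (10 ml/kg). Breast-fed pups stayed with their dams; fasted pups were removed from 8 h predose through 5 h. Cardiac blood was drawn under isoflurane at 0.25, 0.5, 1, 2 and 5 h (composite, n=3/time point), with dichlorvos added. Plasma was analyzed by HPLC-MS/MS and Tmax read graphically.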

[2] = Terminal half life in healthy human at 150 mg, po administered as single dose by HPLC-tandem mass spectrometry under fed conditions; assay type: ADME, organism-based; settings: in vivo, read-out: beta t1/2 (converted)
How it was run: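 Open-label crossover food-effect study in 18 healthy volunteers (9 male, 9 female, mean age 26). Each received a single 150 mg oral dose of the marketed formulation, once fasting from midnight and once after a high-fat, high-calorie breakfast, separated by a 7–10 day washout. Plasma and urine were collected over 0–72 h and assayed by HPLC-MS/MS for oseltamivir and carboxylate.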

[3] = Tmax in adult fasted Sprague-Dawley rat at 30 mg/kg, po administered as water solution by HPLC-tandem mass spectrometry; assay type: ADME, organism-based; set-up: dose 30 mg/kg, route oral; settings: in vivo
How it was run: (§2)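 Male Sprague-Dawley rats (7–8 weeks, 243–283 g) had jugular-vein cannulas and 3 days' recovery. Fasting ran from 6 h predose through the 6 h study. Three rats per vehicle received 30 mg/kg oral (10 ml/kg). Blood was sampled 0.25–6 h into K2EDTA tubes with dichlorvos. Plasma was assayed by HPLC-MS/MS (0.1–500 µg/l). Tmax was read graphically (noncompartmental).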

[4] = Cmax in juvenile fasted Sprague-Dawley rat at 30 mg/kg, po administered as water solution by HPLC-tandem mass spectrometry; assay type: ADME, organism-based; set-up: dose 30 mg/kg, route oral; settings: in vivo
How it was run: (§3)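 7-day-old Sprague-Dawley pups (9.7-18.9 g, both sexes), 15 per group. Given 30 mg/kg by oral gavage (10 ml/kg); breast-fed pups stayed with dams, fasted pups were removed 8 h before dosing. Blood taken by cardiac puncture under isoflurane at 0.25, 0.5, 1, 2 and 5 h, n=3 per time point (composite design). Dichlorvos-treated plasma assayed by LC-MS/MS; AUC0-5h by noncompartmental analysis.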

[5] = Drug excretion in healthy human urine assessed as unchanged drug level at 150 mg, po administered as single dose by HPLC-tandem mass spectrometry under fasting conditions; assay type: ADME, organism-based; settings: read-out: Drug excretion
How it was run: (§4)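 Open-label crossover in 18 healthy volunteers (9 male, 9 female, mean age 26). Each received marketed oseltamivir 150 mg orally, once fasted from midnight and once after a high-fat, high-calorie breakfast, with a 7-10 day washout. Plasma and urine collected over 0-72 h and analysed by HPLC-MS/MS. AUC and Cmax compared after log transformation.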

[6] = AUC(0 to 6 hrs) in adult fasted Sprague-Dawley rat at 30 mg/kg, po administered as 125 mM aqueous Gly-Sar solution by HPLC-tandem mass spectrometry; assay type: ADME, organism-based; set-up: time < 6 hr, dose 30 mg/kg, route oral; settings: plasma
How it was run: (§5)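 Adult male Sprague-Dawley rats (243-283 g), jugular-cannulated, fasted from 6 h before dosing through the 6-h study. Given 30 mg/kg orally (free base) at 10 ml/kg, n=3/group. Blood sampled at 0.25-6 h into K2EDTA with dichlorvos esterase inhibitor. Plasma assayed by LC-MS/MS (0.1-500 μg/l). Noncompartmental analysis: linear-trapezoid AUC; infinity extrapolation via log-linear terminal λz.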

[7] = Drug excretion in healthy human urine assessed as unchanged drug level at 150 mg, po administered as single dose by HPLC-tandem mass spectrometry under fed conditions; assay type: ADME, organism-based; settings: read-out: Drug excretion; how it was run: as §4
[8] = Drug uptake in CHOK1 cells at pH 6 by HPLC coupled with radiodetection analysis; assay type: ADME, cell-based, Cricetulus griseus; settings: chinese hamster, cho-k1, pH 6
[9] = AUC(0 to infinity) in adult fed Sprague-Dawley rat at 30 mg/kg, po administered as water solution by HPLC-tandem mass spectrometry; assay type: ADME, organism-based; set-up: time infinity, dose 30 mg/kg, route oral; settings: plasma
How it was run: (§6)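 Sprague-Dawley males, 7-8 weeks, 243-283 g, jugular-cannulated, 3 days' recovery; fed (chow ad libitum). Single oral dose of 30 mg/kg (free base) at 10 ml/kg; 3 rats/group. Jugular blood taken at 0.25-24 h into K2EDTA with dichlorvos, kept on ice. Plasma analysed by validated LC-MS/MS (0.1-500 μg/l). Noncompartmental analysis; AUC by linear trapezoid, AUC0-∞ extrapolated using λz.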

[10] = AUC(0 to 6 hrs) in adult fasted Sprague-Dawley rat at 30 mg/kg, po administered as water solution by HPLC-tandem mass spectrometry; assay type: ADME, organism-based; set-up: time < 6 hr, dose 30 mg/kg, route oral; settings: plasma; how it was run: as §5
[11] = Cmax in juvenile fasted Sprague-Dawley rat at 30 mg/kg, po administered as solution in bovine milk by HPLC-tandem mass spectrometry; assay type: ADME, organism-based; set-up: dose 30 mg/kg, route oral; settings: in vivo; how it was run: as §3
[12] = AUC(0 to 6 hrs) in adult fasted Sprague-Dawley rat at 30 mg/kg, po administered as solution in bovine milk by HPLC-tandem mass spectrometry; assay type: ADME, organism-based; set-up: time < 6 hr, dose 30 mg/kg, route oral; settings: in vivo; how it was run: as §5
[13] = AUC(0 to infinity) in adult fasted Sprague-Dawley rat at 30 mg/kg, po administered as solution in bovine milk by HPLC-tandem mass spectrometry; assay type: ADME, organism-based; set-up: time infinity, dose 30 mg/kg, route oral; settings: in vivo; how it was run: as §5
[14] = AUC(0 to 5 hrs) in juvenile breast-fed Sprague-Dawley rat at 30 mg/kg, po administered as water solution by HPLC-tandem mass spectrometry; assay type: ADME, organism-based; set-up: time < 5 hr, dose 30 mg/kg, route oral; settings: plasma; how it was run: as §3
[15] = Drug uptake in CHOK1 cells at pH 5 by HPLC coupled with radiodetection analysis; assay type: ADME, cell-based, Cricetulus griseus; settings: chinese hamster, cho-k1, pH 5
[16] = Apparent oral clearance in healthy human at 150 mg, po administered as single dose by HPLC-tandem mass spectrometry under fasting conditions; assay type: ADME, organism-based; settings: in vivo; how it was run: as §4
[17] = AUC(0 to infinity) in adult fasted Sprague-Dawley rat at 30 mg/kg, po administered as water solution by HPLC-tandem mass spectrometry; assay type: ADME, organism-based; set-up: time infinity, dose 30 mg/kg, route oral; settings: plasma; how it was run: as §5
[18] = Tmax in adult fasted Sprague-Dawley rat at 30 mg/kg, po administered as solution in bovine milk by HPLC-tandem mass spectrometry; assay type: ADME, organism-based; set-up: dose 30 mg/kg, route oral; settings: in vivo; how it was run: as §2
[19] = AUC(0 to infinity) in adult fed Sprague-Dawley rat at 30 mg/kg, po administered as solution in bovine milk by HPLC-tandem mass spectrometry; assay type: ADME, organism-based; set-up: time infinity, dose 30 mg/kg, route oral; settings: in vivo; how it was run: as §6
[20] = Tmax in juvenile fasted Sprague-Dawley rat at 30 mg/kg, po administered as solution in bovine milk by HPLC-tandem mass spectrometry; assay type: ADME, organism-based; set-up: dose 30 mg/kg, route oral; settings: in vivo; how it was run: as §1
[21] = Cmax in adult fed Sprague-Dawley rat at 30 mg/kg, po administered as water solution by HPLC-tandem mass spectrometry; assay type: ADME, organism-based; set-up: dose 30 mg/kg, route oral; settings: in vivo
How it was run: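 Adult cannulated Sprague-Dawley rats, fasted (from 6 h predose) or fed, dosed orally at 30 mg/kg (10 ml/kg), 3 per group. Serial jugular plasma with dichlorvos stabilisation, measured by LC-MS/MS. Cmax read graphically from the concentration-time profile.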

[22] = Drug uptake in CHOK1 cells expressing human PEPT1 at pH 6 by HPLC coupled with radiodetection analysis; assay type: ADME, cell-based, Cricetulus griseus; settings: chinese hamster, cho-k1, pH 6
How it was run: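 Accumulation of [14C]oseltamivir or its carboxylate in CHO-PEPT1 versus CHO-K1 cells. Conditions varied: KH buffer (with MES) or Hanks' balanced salt solution, pH 5 or 6 readjusted after substrate addition, 30 s to 15 min at 37°C. Uptake was quenched with ice-cold PBS-BSA, followed by Triton X-100 lysis, scintillation counting, and BCA protein normalization. HPLC-radiodetection checked ester stability.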

| Tmax [1] | half-life [2] | Tmax [3] | Cmax [4] | dose excreted [5] | AUC(0-t) at 6 h [6] | dose excreted [7] | Drug uptake [8] | AUC(0-inf) [9] | AUC(0-t) at 6 h [10] | Cmax [11] | AUC(0-t) at 6 h [12] | AUC(0-inf) [13] | AUC(0-t) at 5 h [14] | Drug uptake [15] | CL/F [16] | AUC(0-inf) [17] | Tmax [18] | AUC(0-inf) [19] | Tmax [20] | Compound | further results |
| --- | --- | --- | --- | --- | --- | --- | --- | --- | --- | --- | --- | --- | --- | --- | --- | --- | --- | --- | --- | --- | --- |
| 2 h | 8.2 h | 1.08 h | 3100 ng/mL | 58.5% | 8350 ng·h/mL | 55.5% | Active | 5290 ng·h/mL | 5910 ng·h/mL | 2460 ng/mL | 5810 ng·h/mL | 6300 ng·h/mL | 5070 ng·h/mL | Active | 371 mL/min | 6140 ng·h/mL | 1.92 h | 6340 ng·h/mL | 5 h | CCC(CC)O[C@@H]1C=C(C(=O)O)C[C@H](N)[C@H]1NC(C)=O [OSELTAMIVIR CARBOXYLATE] | Cmax [21]: 1110 ng/mL; Drug uptake [22]: Active |
| 0.5 h | 2.15 h | 0.83 h | 10500 ng/mL | 3.09% | 3780 ng·h/mL | 4.32% | Active | 2510 ng·h/mL | 2680 ng·h/mL | 7990 ng/mL | 3010 ng·h/mL | 3060 ng·h/mL | 20300 ng·h/mL | Active | 13000 mL/min | 2710 ng·h/mL | 0.5 h | 2810 ng·h/mL | 1 h | CCOC(=O)C1=C[C@@H](OC(CC)CC)[C@H](NC(C)=O)[C@@H](N)C1 [OSELTAMIVIR] | Cmax [21]: 1270 ng/mL; Drug uptake [22]: Active |
